# Assay outcomes as filed in PubChem.
# Hits are enriched below; roughly 2.3% of the tested compounds scored in any of these assays.
# TRPC6 inh: mouse TRPC6 channel inhibitors, primary screen, cell-based, HEK293, membrane potential dye; Short transient receptor potential channel 6 (Mus musculus), Q61143; ACh-evoked depolarization; active compounds read low; B-score at 10 µM; hit rate 1.1% among 310,000; AID 2553, 2010;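 active means B-score under library mean minus 3 SD, initial fluorescence not abnormally high, positive integrated signal ratio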;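 further: B-score derived from integrated fluorescence ratio over the kinetic read; more negative B-score means stronger inhibition of depolarization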
# TRPC6 activator: mouse TRPC6 channel activators, primary screen, cell-based, HEK293, membrane potential dye; Short transient receptor potential channel 6 (Mus musculus), Q61143; HEK293-TRPC6 membrane potential dye fluorescence; active compounds read high; B-score at 10 µM; hit rate 0.13% among 310,000;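 active means B-score of the integrated fluorescence ratio above library mean plus 3 SD, and starting fluorescence ratio within library mean plus 5 SD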;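 further: higher score means more depolarization so channel activation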
# TRPC4 agonist: activators of mouse TRPC4 channel, primary screen, Fluo4 calcium, HEK293 TRPC4beta/mu-opioid cells; Short transient receptor potential channel 4 (Mus musculus), Q9QUQ5; Fluo4 calcium fluorescence; active compounds read high; B-score at 10 µM; hit rate 0.49% among 310,000; AID 2237, 2010;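 active means B-score above 5 SD of library B-scores, and initial fluorescence ratio not above library mean plus 5 SD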;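 further: positive B-score marks a calcium rise read as TRPC4 activation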
#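 Material: TRPC4beta and mu-opioid receptor HEK293 stable cells | Incubation: 45 min room-temperature Fluo4 loading, 110 s read | Detection: Kinetic Fluo4 calcium fluorescence | Measure: Integrated baseline-normalised fluorescence ratio, converted to per-well B score | Benchmarks: Low control buffer alone, high control maximal DAMGO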
# TRPC4 block: inhibitors of mouse TRPC4 channel, primary screen, Fluo4 calcium, HEK293 TRPC4beta/mu-opioid cells; hit rate 0.39% among 300,000; Short transient receptor potential channel 4 (Mus musculus), Q9QUQ5; DAMGO-evoked Fluo4 calcium flux; active compounds read low; B-score at 10 µM;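 active means B-score over 3 SD under the library average, no early fluorescence shift, positive overall ratio signal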
#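 Assay system – HEK293 line stably carrying TRPC4beta and mu-opioid receptor · Doses – single dose · Detection – Fluo4 calcium-dye fluorescence, kinetic read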
# TRPC4 PAM: positive allosteric modulators of TRPC4, primary screen, cell-based, mouse TRPC4beta, HEK293 mu-opioid, Fluo-4 calcium; DAMGO EC20, Fluo-4 Ca2+ flux; active compounds read high; B-score at 10 µM; hit rate 0.42% among 310,000; AID 2227, 2009;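 active means B-score of calcium response area above 5 SD of library B-scores, with initial fluorescence ratio within 5 SD of library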;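 further: B-score of integrated fluorescence ratio over time as area under calcium response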
# * marks the source's active call; other numbers are inactive results; i = inactive.
SMILES,TRPC6 inh,TRPC6 activator,TRPC4 agonist,TRPC4 block,TRPC4 PAM
COC(=O)CSc1nnc(-c2sc3cc(OC)ccc3c2Cl)n1C,i,i,i,-6*,i
Cc1occc1C(=O)NNC(=S)NC(=O)COc1ccc(Cl)cc1Cl,i,i,87*,i,i
CCOC(=O)C1(CCOc2ccccc2)CCN(Cc2cc(OC)c3c(c2)OCO3)CC1,i,i,i,i,i
O=C(N/C(=C\c1ccco1)C(=O)N1CCOCC1)c1ccccc1Cl,i,i,i,i,i
CN(C)C(CNC(=O)c1cc(Br)ccc1Cl)c1ccco1 (stereo unspecified),i,i,i,i,i
CN1CCN(C(=O)C2=C[C@@H](C3CCCCC3)C[C@@H](OCCCCO)O2)CC1,i,i,i,i,i
CCOC(=O)Cc1csc(SC(C)C(=O)NC2CCCCC2C)n1 (stereo unspecified),i,i,i,i,i
O=C(CCN1CCCCC1=O)NC1CCCN(Cc2ccc(Cl)cc2)C1 (stereo unspecified),i,i,i,i,14*
O=C(Cc1cn(Cc2cccc(Cl)c2)c2ccccc12)N1CCCC1,i,i,i,i,16*
COc1ccc(CNCc2cc3c(cc2[N+](=O)[O-])OCO3)cc1,-5.3*,i,i,i,i
CN1CCN(Cc2nc3c(c(=O)[nH]c(=O)n3C)n2Cc2c(F)cccc2Cl)CC1,i,i,80*,i,20*
COc1ccc(C(O)(C2CCCCC2)C(CN2CCOCC2)c2ccccc2)cc1 (stereo unspecified),i,i,i,i,14*
CC(=O)C1=C(O)C(=O)N(Cc2ccccc2)C1c1ccc([N+](=O)[O-])cc1 (stereo unspecified),i,i,i,-6*,i
Cc1ccc(C2(C)NC(=O)N(CC(=O)N(C)CC(=O)Nc3cccc4ccccc34)C2=O)cc1 (stereo unspecified),i,i,i,i,i
CC1(c2ccc(OC(F)F)cc2)NC(=O)N(CC(=O)Nc2ccc(OC(F)F)cc2)C1=O (stereo unspecified),i,i,54*,i,i
Clc1ccc2nc(CN3CCCCC3)cn2c1,i,i,i,i,i
Cc1ccc(C)c(CN2CCCNC2=O)c1,i,i,i,i,i
O=C(Nc1ccccc1)NC1CCN(Cc2c(F)cccc2Cl)CC1,i,i,i,i,i
NC(=S)Nc1cc2ccccc2c2ccccc12,i,i,i,i,14*
COc1cc(OC)c(OC)cc1CCC(C)NCCC(c1ccccc1)c1ccccc1 (stereo unspecified),i,i,87*,i,i
CC1CC(=O)c2c(cc3c(-c4c(O)cc(O)c5c(O)c6c(cc45)OC(C)CC6=O)c(O)cc(O)c3c2O)O1 (stereo unspecified),i,43*,i,i,i
O=C1C([N+](=O)[O-])=C(O)c2cccc3cccc1c23,i,i,i,i,i
O=C(O)c1ccc(NC2=C(Cl)C(=O)c3ccccc3C2=O)cc1,i,i,i,-5*,i
O=C(c1ccc2c3c(cccc13)CC2)C1CCCN(Cc2ccncc2)C1 (stereo unspecified),i,i,44*,i,i
Cc1cc(NC(=O)CN2CCc3ccccc3C2)nc2c1c(=O)oc1ccccc12,i,i,98*,i,i
SMILES,TRPC6 inh,TRPC6 activator,TRPC4 agonist,TRPC4 block,TRPC4 PAM
Cc1cc(Cl)ccc1OC(C)C(=O)Nc1ccccc1N1CCOCC1 (stereo unspecified),i,i,i,i,22*
C/C(=C1/SC(N2CCCC2)=NC1=O)c1ccc(Br)cc1,i,i,i,i,i
COCCNC(=O)C(=O)Nc1cc2c3c(c1)CCC(=O)N3CCC2,i,i,i,i,i
CCOC(=O)c1ccc(NC(=S)N(CCCN2CCN(CC)CC2)Cc2cccs2)cc1,i,i,i,i,i
O=C(NCCCN1CCN(CCCNC(=O)c2cccc(Cl)c2)CC1)c1cccc(Cl)c1,i,i,i,i,18*
COc1ccccc1/C=C/C=N/NC(=O)CCn1nnc2ccccc21,i,i,i,i,i
CCOC(=O)c1ccc(COC(=O)c2ccc3c(c2)-c2ccccc2C3=O)cc1,i,i,i,i,i
CC(=O)Nc1cccc(N2C(=O)CC(Cc3ccccc3)C2=O)c1 (stereo unspecified),i,i,i,i,i
COc1ccc(/C=C/C(=O)OCC(=O)c2ccc3c(c2)NC(=O)CO3)cc1,i,i,i,i,i
NC(=O)c1oc2ccccc2c1NC(=O)C1COc2ccccc2O1 (stereo unspecified),i,i,i,i,i
CCNS(=O)(=O)c1ccc(Br)c(OC)c1,i,i,i,-6*,i
Cc1ccc(Cl)cc1N1CCN(Cc2nc3c(c(=O)[nH]c(=O)n3C)n2Cc2ccccc2F)CC1,i,i,i,i,26*
Cn1c(NNC(=O)c2cccc3ccccc23)cc(=O)n(C)c1=O,i,i,i,i,i
CCCOc1ccc(C(=O)NNC(=S)NC(=O)CC)cc1,i,i,46*,i,i
CCC(=O)NC(C)C(c1cccs1)N1CCN(c2ccccc2)CC1 (stereo unspecified),i,i,119*,i,i
CCOc1cc(/C=N/NC(=O)CN2CCCCC2)ccc1OCc1cccc(Cl)c1,i,i,i,i,11*
COc1ccccc1C(=O)NNC(=O)c1cccc(C)c1,i,i,i,i,i
CC(=O)N1N=C(c2c(-c3ccccc3)c3cc(Br)ccc3[nH]c2=O)CC1c1ccco1 (stereo unspecified),i,i,i,i,i
Cc1sc(NC(=O)C2CCCCC2C(=O)O)c(C(N)=O)c1-c1ccc(C(C)(C)C)cc1 (stereo unspecified),i,i,i,-5*,i
CCCS(=O)(=O)c1c(S(=O)(=O)CCC)c2cnccn2c1C(=O)c1ccc(Cl)cc1,i,i,i,i,12*
CCCc1[nH]nc2c1C(CCc1ccccc1)C(C#N)=C(N)O2 (stereo unspecified),i,i,i,i,13*
CCCCN1C2=NCCCN2c2ccccc21,i,i,i,i,i
C/C(N)=C(/C#N)C(=O)CSc1nc2scc(-c3ccc(F)cc3)c2c(=O)n1C,i,i,i,i,i
